Screening data as filed in PubChem BioAssay.
Apaf-1 inh: blocks human Apaf-1 apoptosome activity; O14727; reconstituted apoptosome caspase-3 activity, DEVD-Rh110 fluorescence; inhibition, % at 20 µM; 330,000 tested, 0.71% active; AID 489030; active = inhibition of at least 40% at 20 µM
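Medium: Hepes buffer, pH 7.5 / System: biochemical Apaf-1 apoptosome reconstitution / Measured by: Rh110 fluorescence, excitation 480 nm, emission 540 nm / Times: compound with Apaf-1, dATP, procaspase-3 30 min, then 50 min reaction, room temperature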
RAD54 inh: blocks human RAD54 Holliday junction branch migration | Q92698 | FAM/BHQ fluorescence | inhibition, % at 10.4 µM | 360,000 tested, 0.14% active | AID 602329;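 active = mean normalized replicate activity at least 40 and at least half of replicates scoring 40 or more; inconclusive = only one of the two criteria met; inactive = mean below 40 and under half of replicates reaching 40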;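 also: inhibitors cause a drop in the FAM fluorescence signal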
DNA FID counter: fluorescent intercalator displacement, NS3 helicase counter-screen; DNA fluorescent intercalator displacement, fluorescence; inhibition, % at 7.9 µM; 290,000 tested, 0.17% active; in the data active = inhibition above about 37%;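 also: higher means more ethidium bromide displaced from hairpin DNA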
RAD52 inh: blocks human RAD52 DNA annealing. recombinant RAD52 DNA annealing, FRET fluorescence. inhibition, % at 18.7 µM. 360,000 tested, 0.46% active. AID 651710;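 active = every replicate showing at least 50% inhibition; inconclusive = mean inhibition at least 50% but not in every replicate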
Target sequence (P43351 whole entry, looked up): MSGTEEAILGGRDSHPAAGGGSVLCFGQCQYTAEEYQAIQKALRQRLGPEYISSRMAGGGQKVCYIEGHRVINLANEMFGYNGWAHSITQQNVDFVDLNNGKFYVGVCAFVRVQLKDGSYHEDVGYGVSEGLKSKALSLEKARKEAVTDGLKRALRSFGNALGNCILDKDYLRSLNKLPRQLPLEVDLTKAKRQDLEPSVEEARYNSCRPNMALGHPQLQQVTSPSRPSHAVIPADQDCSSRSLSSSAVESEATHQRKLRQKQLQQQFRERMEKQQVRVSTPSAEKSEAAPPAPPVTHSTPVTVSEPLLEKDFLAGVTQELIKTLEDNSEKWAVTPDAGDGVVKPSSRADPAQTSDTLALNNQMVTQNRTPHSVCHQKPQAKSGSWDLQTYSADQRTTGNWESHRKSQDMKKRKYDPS
Neddyl block: blocks human cullin neddylation. TR-FRET cullin neddylation, biochemical. calls only at 25 µM. 360,000 tested, 0.58% active; in the data active = inhibition above about 36%
UBC13 inh: blocks human UBC13 polyubiquitin chain formation. P61088. TR-FRET. inhibition, % at 20 µM. 330,000 tested, 0.47% active. AID 485273; in the data active = inhibition above about 45%, passing the limit was not always enough; inconclusive = no clear call, values can overlap the other calls
Target sequence (P61088 whole entry, looked up): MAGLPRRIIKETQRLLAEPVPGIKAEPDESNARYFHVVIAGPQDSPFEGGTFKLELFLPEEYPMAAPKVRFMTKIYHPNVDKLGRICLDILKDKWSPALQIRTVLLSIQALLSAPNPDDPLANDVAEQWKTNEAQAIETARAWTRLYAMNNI
Casp3 counter: caspase-3 inhibition (UBC13 counter-screen). shares compounds with UBC13 inh. Recombinant caspase-3, Caspase-Glo 3/7 luminescence, 60 min. inhibition, % at 20 µM. 1,400 tested, 4% active. AID 488856;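 active = mean inhibition across replicates above about 26%, limit read from the data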
UBC13 conf: confirmation of human UBC13 polyubiquitin inhibitors; 1,400 tested, 68% active; UBC13 polyubiquitination, TR-FRET, biochemical; shares compounds with UBC13 inh; inhibition, % at 10 µM; in the data active = inhibition above about 45%; inconclusive = no clear call, values can overlap the other calls
Of the large screens only hits and unclear results are named; the others gave an inactive call (follow-up assays come after a bar, where shown). Sampled rows, rich in hits. Any-hit rate of the full collection: about 1.6%.

CN(C)CCC(=O)C(Cc1ccccc1)c1ccccc1 (stereo not given)	UBC13 inh 47 (no result: DNA FID counter) | Casp3 counter inactive | UBC13 conf inactive
Cc1ccc(-n2nc3c4c(cccc4c2=O)-c2ccccc2-3)cc1	UBC13 inh 46 (not shown: RAD52 inh, Neddyl block) | Casp3 counter inactive | UBC13 conf inactive
O=c1c2cc(NC(=S)NCCCN3CCC(Cc4ccccc4)CC3)ccc2nc2n1CCCCC2	UBC13 inh 51 | Casp3 counter inactive | UBC13 conf 85
C=CCNC(=S)Nc1sc2c(c1C(=O)OCC)CCN(C(=O)OCC)C2	UBC13 inh 50 (no result: RAD52 inh) | Casp3 counter inactive | UBC13 conf inconclusive
O=C(Cc1ccccc1)N1C[C@@H]2[C@H](c3ccccc31)[C@@H](CO)N2C(=O)c1cccc(F)c1	none (no result: Apaf-1 inh, DNA FID counter, Neddyl block, UBC13 inh)
COC(C[C@H]1O[C@H]1C(=O)[C@H](C)OCc1ccccc1)OC	none (no result: DNA FID counter)
CC(C)(C)c1cc(-c2nc(N)nc(N)n2)c(O)c(C(C)(C)C)c1	UBC13 inh 51 (not shown: DNA FID counter, Neddyl block) | Casp3 counter inactive | UBC13 conf inactive
CC(C)CC(C(=O)NC1CCCC1)N(Cc1ccc2c(c1)OCO2)C(=O)c1snc(C(N)=O)c1N (stereo not given)	UBC13 inh 46 (no result: RAD54 inh) | Casp3 counter inactive | UBC13 conf inactive
Cc1ccc(C(C(=O)NCC2CCCO2)N(C(=O)c2snc(C(N)=O)c2N)c2ccccc2F)o1 (stereo not given)	UBC13 inh 47 (not shown: Neddyl block) | Casp3 counter inactive | UBC13 conf inactive
CCC(=O)N1[C@H](CO)[C@H](c2ccccc2)C12CN(C(=O)Nc1cccc(OC)c1)C2	none (no result: Apaf-1 inh, RAD54 inh, DNA FID counter, Neddyl block, UBC13 inh)
CO[C@@H]1CN(C)C(=O)c2ccc(NS(C)(=O)=O)cc2OC[C@H](C)N(CCC(F)(F)F)C[C@H]1C	none (no result: Apaf-1 inh, DNA FID counter, Neddyl block, UBC13 inh)
O=S1(=O)CC(O)C(N=Nc2c(O)n(Cc3ccccc3)c3ccccc23)C1 (stereo not given)	UBC13 inh 56 (no result: RAD54 inh) | Casp3 counter inactive | UBC13 conf inactive
CCC1(CC)Cc2ccccc2-c2[nH]c(=S)[nH]c(=O)c21	UBC13 inh 59 (no result: RAD54 inh, DNA FID counter) | Casp3 counter inactive | UBC13 conf inactive
S=C(Nc1cccc(Cl)c1)N(CCCN1CCCC1)Cc1cccn1Cc1ccc(Cl)cc1	none
Cc1ccccc1CN1CCC(CNC(=O)C2CCCN(c3ncnc4c3nc3n4CCCCC3)C2)CC1 (stereo not given)	UBC13 inh 72 | Casp3 counter inactive | UBC13 conf 90
O=C(C[C@H]1C=C[C@@H](NC(=O)Nc2cc(F)ccc2F)[C@@H](CO)O1)Nc1ccc(-c2ccccc2)cc1	none (no result: Apaf-1 inh, RAD54 inh, DNA FID counter, Neddyl block, UBC13 inh)
c1ccc(Nc2nc(NCc3ccco3)c3ccccc3n2)cc1	UBC13 inh 48 (not shown: Neddyl block) | Casp3 counter inactive | UBC13 conf 76
COc1cc2c3nnc(-c4ccc(F)cc4)c-3cn(Cc3ccccc3)c2cc1OC	UBC13 inh 82 (not shown: Neddyl block) | Casp3 counter inactive | UBC13 conf 50
COc1ccc(/C=C/C(=O)NCc2ccccn2)cc1OC	none
CCN1CCN(Cc2ccc(NC(=O)c3cc(NC(=O)c4cnn(-c5ccccc5)c4N)cc(OC)c3)cc2C(F)(F)F)CC1	UBC13 inh 79 (no result: DNA FID counter) | Casp3 counter inactive | UBC13 conf 50
COc1ccccc1NC(=O)COc1ccc(C(=O)NCc2ccccc2)cc1OC	UBC13 inh 70 (no result: DNA FID counter) | Casp3 counter inactive | UBC13 conf 75
CCSc1nc(-c2ccccc2)c2cc(Cl)ccc2n1	UBC13 inh 49 (no result: RAD54 inh) | Casp3 counter inactive | UBC13 conf inconclusive
O=C(/C=C/c1cn(-c2ccccc2)nc1-c1cccs1)NCCN1CCOCC1	none (not shown: Neddyl block)
CC(C)C(=O)Nc1ccc2nn(-c3ccccc3)nc2c1	UBC13 inh 48 (not shown: Neddyl block) | Casp3 counter 49 | UBC13 conf inactive
O=C(NN1C(=O)c2ccccc2NC1c1ccco1)c1ccccc1 (stereo not given)	none
NC1=NC[C@H](Cc2ccc(O)cc2)N1CCc1cc(C(F)(F)F)cc(C(F)(F)F)c1	UBC13 inh 52 (no result: DNA FID counter) | Casp3 counter inactive | UBC13 conf inactive
O=C(C[C@@H]1CC[C@@H]2[C@H](COC[C@H](O)CN2S(=O)(=O)c2ccccc2)O1)NCC1CCCCC1	none (no result: Apaf-1 inh, DNA FID counter, Neddyl block, UBC13 inh)
CSc1nc(N2CCOCC2)c2c(c1C#N)CCCCC2	UBC13 inh 53 (no result: RAD52 inh) | Casp3 counter inactive | UBC13 conf inconclusive
COc1ccc(N(C(=O)c2snc(C(N)=O)c2N)C(C(=O)NC2CCCC2)c2cccs2)cc1OC (stereo not given)	UBC13 inh 64 (no result: RAD54 inh) | Casp3 counter inactive | UBC13 conf inactive
NC(=O)c1nsc(C(=O)N(c2ccccc2F)C(C(=O)NCc2ccc(F)cc2)c2ccc(O)cc2)c1N (stereo not given)	UBC13 inh 47 | Casp3 counter inactive | UBC13 conf 49
COc1cc2c3nnc(-c4ccc(F)cc4)c-3cn(Cc3ccc(F)cc3)c2cc1OC	UBC13 inh 65 (not shown: Neddyl block) | Casp3 counter inactive | UBC13 conf inactive
COc1ccc(CCNCC(O)COc2cccc(Br)c2)cc1OC (stereo not given)	none
CCOc1ccc(N(C(=O)c2snc(C(N)=O)c2N)C(C(=O)NC2CCCC2)C(C)C)cc1 (stereo not given)	UBC13 inh 70 | Casp3 counter inactive | UBC13 conf 78
COc1cc(C(CCN2CCCC(C)C2)c2c(OC)cc(OC)c3c2OC(=O)CC3c2ccc(N(C)C)cc2)cc(OC)c1OC (stereo not given)	UBC13 inh 45 (no result: DNA FID counter, RAD52 inh) | Casp3 counter inactive | UBC13 conf inactive
CCOc1ccc(C(=O)C(C)OC(=O)c2nc(Cl)ccc2Cl)cc1 (stereo not given)	UBC13 inh 47 (no result: RAD54 inh, DNA FID counter) | Casp3 counter inactive | UBC13 conf 72
O=C(CN1C(=O)NC2(CCCC2)C1=O)NCCC1=CCCCC1	UBC13 inh 97 (no result: RAD52 inh) | Casp3 counter inactive | UBC13 conf inactive
CCN(C(=O)COC(=O)c1cc(-c2ccccc2)nc2c1c(C)nn2-c1ccccc1)C1CCS(=O)(=O)C1 (stereo not given)	UBC13 inh 52 (no result: RAD54 inh) | Casp3 counter inactive | UBC13 conf inconclusive
COc1ccc(N(C(=O)c2snc(C(N)=O)c2N)C(C(=O)NC2CCCC2)c2ccco2)cc1 (stereo not given)	UBC13 inh 82 | Casp3 counter inactive | UBC13 conf 90
O=C(N/N=C/c1ccccc1F)NC12CC3CC(CC(C3)C1)C2	none
CCCN1[C@@H]2Cn3c(cccc3=O)[C@H]1[C@@H](C(=O)N[C@@H](C)c1ccccc1)[C@@H]2CO	none (no result: Apaf-1 inh, RAD54 inh, DNA FID counter, Neddyl block, UBC13 inh)
CN1CCN(c2ccc(S(=O)(=O)N3CCCCC3)cc2NC(=O)c2ccc3ccccc3c2)CC1	UBC13 inh 46 (no result: RAD54 inh, RAD52 inh) | Casp3 counter inactive | UBC13 conf 52
C[C@H](CO)N1C[C@H](C)[C@@H](CN(C)S(=O)(=O)c2cn(C)cn2)OCCCC[C@H](C)Oc2ccc(NC(=O)NC3CCCCC3)cc2C1=O	none (no result: Apaf-1 inh, DNA FID counter, Neddyl block, UBC13 inh)
